# Test results: paper PMC11052883 (Clinical Pharmacokinetics, 2024)
# Several values for one entry are separate records, joined by “and”; a condition that tells them apart may be missing. Identical values can stand only once. Square brackets hold non-standard residues; d marks the D form. Peptide text beside a SMILES is read from it. * marks the point of attachment. Dolaproine = CO[C@@H]([C@@H]1CCCN1)[C@@H](C)C(=O)O; Dil = CC[C@H](C)[C@H](NC)[C@@H](CC(=O)O)OC; X1 = C[C@@H](N*)[C@@H](O)c1ccccc1; NMeV = CN[C@H](C(=O)O)C(C)C
# Tests used:
# [1] = tested on: OCT2; settings: in vitro, cited from earlier work
# [2] = tested on: OAT3; settings: in vitro, cited from earlier work
# [3] = tested on: OAT1; settings: in vitro, cited from earlier work
# [4] = tested on: QTcF interval; assay: EV-102 concentration–QTcF analysis; assay type: in vivo, human; settings: patients, third dose of enfortumab vedotin 1.25 mg/kg
# [5] = tested on: CYP3A; settings: when administered as part of an ADC; cited from earlier work
# [6] = tested on: cytochrome P450 (CYP) 3A4; settings: background statement, no reference given; cited from earlier work
# [7] = MMAE given as brentuximab vedotin; cited from earlier work
# [8] = Population PK: model-predicted exposures by race/ethnicity; assay type: in vivo, human; settings: for difference in exposure, lower in Asian patients: cycle 1 AUC0–28d and Cmax, Asian vs non-Asian; for geometric least square mean ratios of Cmax, AUC0–28d and Ctrough lower in Japanese than non-Japanese patients: population PK model-simulated
# [9] = tested on: plasma proteins; assay: MMAE protein binding in human plasma; assay type: in vitro ADME; settings: used for unbound Cmax
# [10] = tested on: OATP1B1; settings: in vitro, cited from earlier work
# [11] = EV-201 clinical PK of ADC, TAb and free MMAE after enfortumab vedotin 1.25 mg/kg; assay type: in vivo, human; settings: for AUCd0–14: cycle 1, dose 3, day 15, geometric mean (%CV)
# [12] = Population PK: effect of mild hepatic impairment on model-predicted exposures; assay type: in vivo, human; settings: mild hepatic impairment compared with normal hepatic function
# [13] = tested on: BCRP; settings: in vitro; cited from earlier work
# [14] = tested on: plasma proteins; settings: 3H-MMAE, human plasma; cited from earlier work
# [15] = tested on: BSEP; settings: in vitro, clinically relevant concentrations; cited from earlier work
# [16] = tested on: P-glycoprotein (P-gp); settings: in vitro, cited from earlier work
# [17] = tested on: MRP2; settings: in vitro, cited from earlier work
# [18] = tested on: OATP1B3; settings: in vitro, cited from earlier work
# [19] = tested on: OCT1; settings: in vitro, clinically relevant concentrations; cited from earlier work
# [20] = Population PK analysis of five clinical studies; assay type: in vivo, human; settings: enfortumab vedotin 0.5–1.25 mg/kg
# [21] = biological target: human ether-a-go-go–related (hERG) channel (Homo sapiens, UniProt Q12809); assay: hERG channel inhibition, whole-cell voltage clamp; assay type: cell-based
# How it was run: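 In vitro hERG current by conventional whole-cell voltage clamp, with MMAE (free payload) tested at concentrations up to 100 μM. Half-maximal inhibitory concentration is estimated from the concentration–inhibition data. The comparator is the mean estimated maximum unbound plasma MMAE concentration in patients after a third 1.25 mg/kg dose, using an unbound fraction of 0.32.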
# [22] = tested on: QTcF interval; settings: cited from earlier work; for Cmax geometric mean: EV-102, after third dose, cycle 1 day 15, 1.25 mg/kg
# [23] = Adverse events in pooled enfortumab vedotin 1.25 mg/kg safety group; assay type: in vivo, human; settings: for patients with grade 3 or higher TRAEs / patients with serious TRAEs: 1.25 mg/kg safety analysis group; for patients with TRAE grade 3 or higher / patients with serious TRAE: 1.25 mg/kg
# How it was run: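 Pooled integrated safety dataset (N = 680) from the clinical development program. Patients received monotherapy at 1.25 mg/kg (maximum 125 mg) as a 30-min IV infusion on days 1, 8 and 15 of each 28-day cycle until progression or unacceptable toxicity. Treatment-emergent and treatment-related AEs, including serious events, were tabulated by subgroups of concomitant inhibitor use.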
# [24] = tested on: mUC and other Nectin-4–expressing malignant solid tumors; assay: EV-101 phase I dose-escalation; assay type: in vivo, human
# [25] = tested on: Nectin-4–expressing malignant solid tumors; assay: AGS-22M6E-11-1 phase I study; assay type: in vivo, human; settings: for median t½: observed concentrations
# How it was run: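 First-in-human study in which patients received an intravenous infusion every 3 weeks at 0.6 or 1.2 mg/kg. ADC is measured as antibody carrying any amount of conjugated MMAE. Median half-life is derived from observed ADC concentrations at each dose level. Safety, tolerability and clinical response are assessed per dose cohort.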
# [26] = tested on: locally advanced or metastatic urothelial carcinoma; assay: EV-301 phase III: exposure–response for overall survival; assay type: in vivo, human; settings: enfortumab vedotin range across ADC Cavg quartiles
# [27] = tested on: locally advanced or metastatic urothelial carcinoma; assay: EV-201; assay type: in vivo, human; settings: upper three ADC Cavg exposure quartiles
# [28] = clinically relevant concentrations
# Sequence of human ether-a-go-go–related (hERG) channel (Q12809 whole entry): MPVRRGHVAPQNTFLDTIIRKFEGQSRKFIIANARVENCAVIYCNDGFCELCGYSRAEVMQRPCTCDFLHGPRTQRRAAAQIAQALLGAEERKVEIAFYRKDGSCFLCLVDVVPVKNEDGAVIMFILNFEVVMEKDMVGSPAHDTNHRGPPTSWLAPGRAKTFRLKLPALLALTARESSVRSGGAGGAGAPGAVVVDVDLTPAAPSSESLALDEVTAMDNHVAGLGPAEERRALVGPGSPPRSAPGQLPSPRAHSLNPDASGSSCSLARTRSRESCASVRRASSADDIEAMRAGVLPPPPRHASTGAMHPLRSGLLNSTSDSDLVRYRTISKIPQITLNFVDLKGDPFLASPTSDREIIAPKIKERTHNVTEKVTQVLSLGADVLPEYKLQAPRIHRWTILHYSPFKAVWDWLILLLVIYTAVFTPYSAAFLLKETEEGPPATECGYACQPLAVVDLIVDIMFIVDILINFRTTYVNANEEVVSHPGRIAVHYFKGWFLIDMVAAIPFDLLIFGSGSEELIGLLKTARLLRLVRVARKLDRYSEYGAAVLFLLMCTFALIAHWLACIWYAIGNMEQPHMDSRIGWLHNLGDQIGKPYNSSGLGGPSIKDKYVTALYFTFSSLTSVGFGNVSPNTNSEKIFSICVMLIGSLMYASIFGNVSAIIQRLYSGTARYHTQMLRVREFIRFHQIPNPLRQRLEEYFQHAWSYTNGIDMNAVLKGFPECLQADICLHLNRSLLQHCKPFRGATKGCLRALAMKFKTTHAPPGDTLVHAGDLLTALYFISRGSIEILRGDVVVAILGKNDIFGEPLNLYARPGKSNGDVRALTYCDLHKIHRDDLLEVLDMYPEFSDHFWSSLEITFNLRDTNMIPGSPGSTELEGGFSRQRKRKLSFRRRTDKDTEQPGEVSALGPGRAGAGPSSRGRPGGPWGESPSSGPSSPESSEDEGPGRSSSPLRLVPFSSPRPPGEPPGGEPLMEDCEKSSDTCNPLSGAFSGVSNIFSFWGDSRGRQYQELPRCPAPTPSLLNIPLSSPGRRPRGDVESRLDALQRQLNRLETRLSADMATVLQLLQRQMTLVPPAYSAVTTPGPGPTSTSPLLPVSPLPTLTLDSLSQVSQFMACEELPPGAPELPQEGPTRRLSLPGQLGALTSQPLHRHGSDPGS
molecule,measurement,setting,value
"CC[C@H](C)[C@@H]([C@@H](CC(=O)N1CCC[C@H]1[C@H](OC)[C@@H](C)C(=O)N[C@H](C)[C@@H](O)c1ccccc1)OC)N(C)C(=O)[C@@H](NC(=O)[C@@H](NC)C(C)C)C(C)C [MMAE, monomethyl auristatin E] (H-[NMeV]V[Dil][Dolaproine]-X1)",inhibitor of OCT2,[1]; [28],not an inhibitor
same,substrate of OCT2,[1],not a substrate
same,inhibitor of OAT3,[2]; [28],not an inhibitor
same,substrate of OAT3,[2],not a substrate
same,inhibitor of OAT1,[3]; [28],not an inhibitor
same,substrate of OAT1,[3],not a substrate
same,mean estimate of maximum unbound MMAE concentration,[4],0.002 μM and 1.26 ng/mL
same,inhibitor or inducer of CYP3A,[5],neither an inhibitor nor an inducer
same,metabolizing enzyme,[6],primarily metabolized by cytochrome P450 (CYP) 3A4
same,share of excreted MMAE that was excreted in feces,[7],approximately 72%
same,total MMAE administered excreted in feces and urine,[7],approximately 24%
same,"difference in exposure, lower in Asian patients",[8],< 11%
same,"geometric least square mean ratios of Cmax, AUC0–28d and Ctrough lower in Japanese than non-Japanese patients",[8],2.7–11.6%
same,unbound fraction,[9],0.32
same,inhibitor of OATP1B1,[10]; [28],not an inhibitor
same,substrate of OATP1B1,[10],not a substrate
same,Mean Cmax,"[11]; across cycles 1 and 2, enfortumab vedotin 1.25 mg/kg",2.4 to 3.9 ng/mL
same,time to peak concentration,[11]; after dosing of enfortumab vedotin 1.25 mg/kg,2 to 3 days
same,Cmax lower than that of ADC,[11]; enfortumab vedotin 1.25 mg/kg,more than 1000 fold
same,increase in AUC0–28d,[12],37%
same,increase in Cmax,[12],31%
same,substrate of BCRP,[13],not a substrate
same,bound to plasma proteins,[14],67.9–82.2%
same,inhibitor of BSEP,[15],not an inhibitor
same,inhibitor of P-gp,[16]; [28],not an inhibitor
same,substrate of P-gp,[16],substrate
same,inhibitor of MRP2,[17]; [28],not an inhibitor
same,substrate of MRP2,[17],not a substrate
same,inhibitor of OATP1B3,[18]; [28],not an inhibitor
same,substrate of OATP1B3,[18],not a substrate
same,inhibitor of OCT1,[19],not an inhibitor
same,mean clearance,[20],2.11 L/h
same,IC50 estimate relative to mean maximum unbound MMAE concentration,[21]; 100 μM vs 0.002 μM,"approximately 50,000 fold"
same,IC50,"[21]; read-out: half maximal inhibitory concentration, concentrations up to 100 μM",> 100 µM
same,Cmax geometric mean,[22],3.94 ng/mL
same,"Predicted dQTcF interval (population mean change in QTcF), mean (SE in table)","[22]; at geometric mean Cmax, 1.25 mg/kg",-3.14 ms
Enfortumab vedotin: fully human anti–Nectin-4 IgG1 kappa monoclonal antibody conjugated to MMAE via a protease-cleavable maleimidocaproyl valine–citrulline linker,"difference in exposure, lower in Asian patients",[8],< 11%
same,"geometric least square mean ratios of Cmax, AUC0–28d and Ctrough lower in Japanese than non-Japanese patients",[8],2.7–11.6%
same,patients with grade 3 or higher TRAEs,[23]; mild CYP3A inhibitors,51.1%
same,patients with serious TRAEs,[23]; mild CYP3A inhibitors,20.7%
same,patients with grade 3 or higher TRAEs,[23]; moderate CYP3A inhibitors,61.8%
same,patients with serious TRAEs,[23]; moderate CYP3A inhibitors,28.7%
same,patients with grade 3 or higher TRAEs,[23]; not receiving CYP3A inhibitors,41.5%
same,patients with serious TRAEs,[23]; not receiving CYP3A inhibitors,14.4%
same,patients with TRAE grade 3 or higher,[23]; not receiving P-gp inhibitors,33.3%
same,patients with serious TRAE,[23]; not receiving P-gp inhibitors,10.0%
same,patients with TRAE grade 3 or higher,[23]; receiving P-gp inhibitors,56.8%
same,patients with serious TRAE,[23]; receiving P-gp inhibitors,24.3%
same,AUCd0–14,[11]; listed as ADC,34.7 µg·days/mL
same,maximum tolerated dose,"[24]; EV-101, 0.5–1.25 mg/kg",not identified
same,confirmed objective response rate [ORR],"[24]; EV-101, 1.25-mg/kg dose level",42.9%
same,clinical response,[25]; 0.6 mg/kg and 1.2 mg/kg every 3 weeks,clinical response was not observed
same,median t½,[25]; 1.2 mg/kg intravenous dose,57.4 h
same,median t½,[25]; 0.6-mg/kg dose,39.6 h
same,median OS,[26],11.0–15.2 months
same,ORR (complete and partial responses),[27],55–64%
same,mean clearance,[20],0.11 L/h
same,QT prolongation,"[22]; EV-102, 1.0 or 1.25 mg/kg",No clinically meaningful QT prolongation was observed
same,"slope estimate, dQTcF vs concentration","[22]; EV-102, 1.0 or 1.25 mg/kg",0.539 ms/(μg/mL)
same,Cmax geometric mean,[22],20100 ng/mL
"TAb: analyte: fully conjugated, partially conjugated, and unconjugated antibody after enfortumab vedotin administration",geometric mean ratio (GMR) of accumulation,[11]; after repeat enfortumab vedotin dosing,1.1
same,AUCd0–14,[11],98.1 µg·days/mL
same,"average Ctrough, TAb relative to ADC",[11]; end of cycle 1,approximately 5.5 fold
